From the array DNA melting data of Ke et al. (doi:10.1101/2024.01.08.574731)

What was measured:
[1] = folding enthalpy; higher = less favourable; fluorescence melt of hairpins on a sequencing array, two-state fit; conditions: sodium 0.088 M
Method in brief: (§1)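 Cy3 signals were normalised both to pre-quench Cy3 and to control constructs. They came from library hairpins carrying annealed Cy3 and quencher oligos on a sequenced MiSeq flow cell, imaged in 50 mM Na-HEPES pH 8.0, 25 mM NaCl, in 2.5 °C steps up to 60 °C. Bootstrapped two-state fits gave melting temperature and folding enthalpy, and four replicates were combined by inverse variance. Fitted temperatures were then raised by 9.35 °C to match UV melts.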

[2] = melting temperature; fluorescence melt of hairpins on a sequencing array, two-state fit, raised by 9.35 °C to match UV melts; conditions: sodium 0.088 M
Method in brief: as §1

Sequence	folding enthalpy [1]	Tm [2]
CGCGGAACTATCCGCG ((((((....))))))	-31.2 kcal/mol	68.7 °C
GGTACGGGAAACCGTACC (((((((....)))))))	-33.4 kcal/mol	67.8 °C
GACACGGGAAACCACGTC (((..((....))..)))	-29 kcal/mol	34.6 °C
GCGTCAGGAAACCGACGC (((((.(....).)))))	-32.9 kcal/mol	58.6 °C
GCGTTTTAACGC ((((....))))	-26.5 kcal/mol	57.7 °C
GAGGGGGAAACCCCTC ((((((....))))))	-30 kcal/mol	65.4 °C
GGTCGAACGAAAGTTACC (((..(((....))))))	-11.7 kcal/mol	26.6 °C
GCACGTCGAAAGACCTGC (((.(((....))).)))	-28.1 kcal/mol	45.2 °C
GATCCTCTCAGGATC ((((((...))))))	-36.4 kcal/mol	55 °C
GACCGCGGAAACGTGGTC ((((.((....)).))))	-44.8 kcal/mol	62.8 °C
GCACATGGAAACACGTGC ((((.((....)).))))	-41 kcal/mol	46.7 °C
GCTATTACGAAAGTAAGC (((..(((....))))))	-13.6 kcal/mol	30 °C
GATCTATCTGTAGATC ((((((....))))))	-33.9 kcal/mol	42.9 °C
GCGCAAGGAAACTTACGC (((.(((....))).)))	-30.6 kcal/mol	46 °C
GTGACGCGAAAGCGCCAC (((.(((....))).)))	-33.9 kcal/mol	68 °C
GTGCCGGCGAAAGCCCAC (((..(((....))))))	-6.81 kcal/mol	59.9 °C
GATCTCATCGAGATC ((((((...))))))	-36.1 kcal/mol	55.8 °C
GGAAGACGAAAGTCTCC (((.(((....))))))	-20.9 kcal/mol	52.3 °C
GATCATACCATGATC ((((((...))))))	-40.3 kcal/mol	48.9 °C
GGGCTTACGAAAGTACCC (((..(((....))))))	-20.9 kcal/mol	34.4 °C
GTTTGAGGAAACTCAAGC (.(((((....))))).)	-25.1 kcal/mol	40.5 °C
GCCGTTCGAAAGAAGGGC (((.(((....))).)))	-44 kcal/mol	60.2 °C
GGGGAACGAAAGTTGCCC (((.(((....))).)))	-39.1 kcal/mol	64 °C
GCCTTGCGAAAGCATGGC (((.(((....))).)))	-44.8 kcal/mol	62.1 °C

Sequence	folding enthalpy [1]	Tm [2]
GCCCAGCGAAAGCAGAGC ((.(.((....)).).))	-10.9 kcal/mol	41.2 °C
GCAGTGCGAAAGCATGGC ((..(((....)))..))	-19.2 kcal/mol	54 °C
GCATATCGAAAGATTGC (((.(((....))))))	-25.9 kcal/mol	46.6 °C
GAGACCGAAAGGTCCCTC ((((((....)))..)))	-11.1 kcal/mol	44.6 °C
GATCAAAGTGTTGATC ((((((....))))))	-29.6 kcal/mol	42.4 °C
TATCTGAAAAGATA (((((....)))))	-11.5 kcal/mol	29.8 °C
GACTGACGAAAGTCTGTC (((.(((....))).)))	-36.7 kcal/mol	54.9 °C
GCGTTCGAAAGAACCGC ((((((....))).)))	-23.8 kcal/mol	54.3 °C
GATCGCGGAAACGCGGTC ((.((((....)))).))	-22.8 kcal/mol	62.8 °C
GGCCCCGAAAGGGAGGCC ((((((....)))..)))	-26.9 kcal/mol	64.5 °C
GCGGGGCGAAAGCCAAGC ((..(((....)))..))	-27.7 kcal/mol	65 °C
GTATCAGGAAACTGGTAC (((.(((....))).)))	-29.5 kcal/mol	43.5 °C
GACAACGGAAACGTTATC ((.((((....)))).))	-21 kcal/mol	31.5 °C
GATCTGGTGCCAGATC ((((((....))))))	-46.6 kcal/mol	52.2 °C
GAGCGTGGAAACGCGCTC (((((.(....).)))))	-21.7 kcal/mol	66.7 °C
GCTGCTGGAAACAGCGGC ((.((((....)))).))	-45.2 kcal/mol	65.8 °C
GGAGGGCGAAAGCCATCC (((.(((....))).)))	-33.8 kcal/mol	66.3 °C
GTGCACTCGAAAGAGCAC (((..(((....))))))	-27.8 kcal/mol	45.2 °C
GGCTAAGGAAACTCAGCC ((((.((....)).))))	-27.3 kcal/mol	38.1 °C
GATCTTCCGCAAGATC ((((((....))))))	-35.4 kcal/mol	42.5 °C
GTCGTCGAAAGACCGGAC ((((((....)))..)))	-16.9 kcal/mol	37.4 °C
GGCTTCCCGAAAGGGGCC (((..(((....))))))	-17.7 kcal/mol	48.2 °C
GATCCGCCTTCGGATC ((((((....))))))	-44.3 kcal/mol	55.9 °C
CGTTCGAAAGAACG (((((....)))))	-30.6 kcal/mol	58.2 °C

Sequence	folding enthalpy [1]	Tm [2]
GCGTACAAACGC ((((....))))	-21.5 kcal/mol	51.1 °C
GGTGTGGGAAACCACGCC ((.((((....)))).))	-27.4 kcal/mol	60.5 °C
GATCAGGGCCTGATC ((((((...))))))	-68.2 kcal/mol	53 °C
GATCGTCGTGACGATC ((((((....))))))	-50 kcal/mol	63.4 °C
GGAACACGAAAGTGCTCC (((.(((....))).)))	-40.7 kcal/mol	50.2 °C
GGATTTCGAAAGAACTCC (((.(((....))).)))	-29.4 kcal/mol	38 °C
GATCACCTAAGTGATC ((((((....))))))	-38.9 kcal/mol	56.4 °C
CGGTCCGGAAACGGCCG (((.(((....))))))	-26.7 kcal/mol	57.6 °C
GATCCCCCGAAAGGGATC (((..(((....))))))	-30.7 kcal/mol	52.4 °C
GCGGTTGCGAAAGCACGC (((..(((....))))))	-19.9 kcal/mol	56.6 °C
GCACCCGAAAGGGTATGC ((((((....)))..)))	-13.9 kcal/mol	48.3 °C
GAGCAACCGAAAGGTCTC (((..(((....))))))	-13.1 kcal/mol	30.1 °C
GGATCCGGAAACGGACCC ((.((((....)))).))	-21.2 kcal/mol	50.4 °C
GATCCTATGCAGGATC ((((((....))))))	-35.2 kcal/mol	53 °C
GATCAAGACGTTGATC ((((((....))))))	-34 kcal/mol	48.2 °C
GTTGTTTCGAAAGAAAAC (((..(((....))))))	-32.9 kcal/mol	41.8 °C
GCGTCAGGACGC ((((....))))	-26 kcal/mol	56.5 °C
GCGTAACGACGC ((((....))))	-21.9 kcal/mol	51.4 °C
GATCCAGGAAACTGGACC (.(((((....))))).)	-15.9 kcal/mol	39.1 °C
GGGCTAGCGAAAGCTCCC (((..(((....))))))	-15.1 kcal/mol	38.8 °C
GTAGCGTCGAAAGACTAC (((..(((....))))))	-9.24 kcal/mol	24.7 °C
GATAAAGAAATTTATC ((((((....))))))	-15.9 kcal/mol	27.6 °C
GCGGACGGAAACACCCGC ((((..(....)..))))	-26.9 kcal/mol	41.9 °C
GGGAATGAAAATTCCC ((((((....))))))	-40.6 kcal/mol	56 °C

Sequence	folding enthalpy [1]	Tm [2]
GCTTAATCGAAAGATAGC (((..(((....))))))	-16.4 kcal/mol	30.8 °C
GTTGTTGCGAAAGCAAAC (((..(((....))))))	-21.7 kcal/mol	53.1 °C
GGACGCGAAAGCGATTCC ((((((....)))..)))	-11 kcal/mol	36.5 °C
GATCCTATTAAGGATC ((((((....))))))	-44.9 kcal/mol	52.2 °C
GATCGACCCTCGATC ((((((...))))))	-39.1 kcal/mol	51.7 °C
GATCTCACCCGAGATC ((((((....))))))	-39.5 kcal/mol	53.1 °C
CGTTACGGAAACGTACG (((.(((....))))))	-26.3 kcal/mol	45.4 °C
GCCTGTGGAAACGCAGGC (((((.(....).)))))	-38 kcal/mol	59.9 °C
GATCCCTAGGGGGATC ((((((....))))))	-34.8 kcal/mol	60.4 °C
GGCGGGACGAAAGTCGCC (((..(((....))))))	-28.6 kcal/mol	59.5 °C
GCGACGCGAAAGCGAAGC ((..(((....)))..))	-36.5 kcal/mol	66.2 °C
GTCGGGGGAAACCCTGGC (.(.(((....))).).)	-21.8 kcal/mol	43.9 °C
GATGCACGAAAGTGGATC (((.(((....))).)))	-37.5 kcal/mol	54.9 °C
GCAGTTGGAAACAATTGC (((.(((....))).)))	-31.2 kcal/mol	46.9 °C
GTAGACGAAAGTCCTTAC ((((((....)))..)))	-12.1 kcal/mol	30.7 °C
GATCCAAATGTGGATC ((((((....))))))	-33.8 kcal/mol	48.5 °C
GACGTGACGAAAGTCGTC (((..(((....))))))	-14.2 kcal/mol	49.4 °C
GCGCAGCGAAAGCTACGC (((.(((....))).)))	-35 kcal/mol	53.5 °C
GATCGGGCTCCGATC ((((((...))))))	-35.8 kcal/mol	58.3 °C
GCTCCATCGAAAGATAGC (((..(((....))))))	-10.7 kcal/mol	24.6 °C
GATCTAAACATAGATC ((((((....))))))	-26.9 kcal/mol	37 °C
